Experiment [1] concerns K562. Nature of the experiment: Antiproliferative activity against human K562 cells after 4 days. Type of experiment: functional, cell-based. Particulars: K562, 96 h.
The subject of experiment [2] is K562. Nature of the experiment: Inhibition of erythroid differentiation in human K562 cell assessed benzidine positive cells at 800 uM after 6 days by benzidine staining assay. More on the design: scale not given: the % may be the effect or the level left. Type of experiment: functional. An outline of the steps: (§1)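 K562 cells seeded at 30 000 cells/mL and cultured with compound at the stated concentration for a 6-day induction period. Benzidine staining scores the percentage of hemoglobin-containing (benzidine-positive) cells. Values are average ± SD of three independent experiments.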

The test system of experiment [3] is K562. Nature of the experiment: Inhibition of erythroid differentiation in human K562 cell assessed benzidine positive cells at 1 mM after 6 days by benzidine staining assay. Type of experiment: functional. More on the design: scale not given: the % may be the effect or the level left. An outline of the steps:
as §1

The test system of experiment [4] is K562. Nature of the experiment: Inhibition of erythroid differentiation in human K562 cell assessed benzidine positive cells at 200 uM after 6 days by benzidine staining assay. In kind it is functional. Also on record: scale not given: the % may be the effect or the level left. The essentials: as §1
The subject of experiment [5] is K562. Nature of the experiment: Inhibition of erythroid differentiation in human K562 cell assessed benzidine positive cells at 600 uM after 6 days by benzidine staining assay. Type of experiment: functional. Also on record: scale not given: the % may be the effect or the level left. The essentials:
as §1

The test system of experiment [6] is K562. The experiment can be described thus: Inhibition of erythroid differentiation in human K562 cell assessed benzidine positive cells at 2 mM after 6 days by benzidine staining assay. Type of experiment: functional. Also on record: scale not given: the % may be the effect or the level left. An outline of the steps:
as §1

Experiment [7] deals with K562. The experiment can be described thus: Inhibition of erythroid differentiation in human K562 cell assessed benzidine positive cells at 400 uM after 6 days by benzidine staining assay. Type of experiment: functional. More on the design: scale not given: the % may be the effect or the level left. An outline of the steps:
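K562 cells cultured with 400 µM compound for 6 days. The proportion of hemoglobin-containing cells was scored by benzidine staining. Values are average ± SD of four independent experiments.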

In a further experiment the test system is RD. The experiment can be described thus: Antiproliferative activity against human RD cells after 4 days. In kind it is functional, cell-based. Particulars: 96 h.
Another experiment relates to MDA-MB-231. Nature of the experiment: Antiproliferative activity against human MDA-MB-231 cells after 4 days. In kind it is functional, cell-based. The conditions noted are these: MDA-MB-231, 96 h.
Another experiment relates to MCF7. Nature of the experiment: Antiproliferative activity against human MCF7 cells after 4 days. Type of experiment: functional, cell-based. Particulars: MCF7, 96 h.
Experiment [8] is described as follows: Antiproliferative activity against human IB3-1 cells after 4 days. The conditions noted are these: IB3-1, 96 h. In kind it is functional, cell-based.
Experiment [9] concerns K562. Nature of the experiment: Antiproliferative activity against human K562 cells after 4 days. The conditions noted are these: K562, 96 h.
The test system of experiment [10] is K562. The experiment can be described thus: Inhibition of erythroid differentiation in human K562 cell assessed benzidine positive cells at 500 nM after 6 days by benzidine staining assay. Particulars: in the assay text read “at 100 nM” for “at 500 nM”. More on the design: scale not given: the % may be the effect or the level left. Type of experiment: functional. An outline of the steps: as §1

Experiment [11] concerns K562. The experiment can be described thus: Inhibition of erythroid differentiation in human K562 cell assessed benzidine positive cells at 100 uM after 6 days by benzidine staining assay. Type of experiment: functional. More on the design: scale not given: the % may be the effect or the level left. An outline of the steps:
as §1

Experiment [12] relates to K562. The experiment can be described thus: Inhibition of erythroid differentiation in human K562 cell assessed benzidine positive cells at 300 uM after 6 days by benzidine staining assay. In kind it is functional. More on the design: scale not given: the % may be the effect or the level left. The essentials: as §1

Active and inactive are the calls of the source. No cut-off for these calls is given here. A value given as a limit tells only on which side of the number the result lay.

The text below walks through data of ChEMBL document CHEMBL1139356, “New uracil dimers showing erythroid differentiation inducing activities” (J Med Chem, 2009).

As for `CCOC(=O)Cn1cc(C(=O)NCCOCCNC(=O)c2cn(CC(=O)OCC)c(=O)[nH]c2=O)c(=O)[nH]c1=O`, the IC50 with K562 [1] is over 800 µM. Also, the Activity in the experiment on K562 [2] was 1%.
For the compound `CO[C@H]1C[C@@H]2CC[C@@H](C)[C@@](O)(O2)C(=O)C(=O)N2CCCC[C@H]2C(=O)O[C@H]([C@H](C)C[C@@H]2CC[C@@H](O)[C@H](OC)C2)CC(=O)[C@H](C)/C=C(\C)[C@@H](O)[C@@H](OC)C(=O)[C@H](C)C[C@H](C)/C=C/C=C/C=C/1C` [SIROLIMUS], the Activity with K562 [3] was found to be 75.5%.
Regarding `CCCCCCCCn1cc(C(=O)NCc2cccc(CNC(=O)c3cn(CCCCCCCC)c(=O)[nH]c3=O)c2)c(=O)[nH]c1=O`, the IC50 with K562 [1] is 247 µM. Also, the Activity in the experiment on K562 [4] is reported as 40%.
Compound `CCCCCCCCn1cc(C(=O)NCCCCCCNC(=O)c2cn(CCCCCCCC)c(=O)[nH]c2=O)c(=O)[nH]c1=O` had an IC50 in the experiment with K562 [1] of 600 µM. The compound further had an Activity in the experiment with K562 [5] of 40%.
For `CCCC(=O)O` [BUTYRIC ACID], in the experiment on K562 [6], the Activity came to 32.5%.
The compound `COC(=O)c1c[nH]c(=O)[nH]c1=O` [ISOOROTIC ACID METHYL ESTER] had an IC50 in the experiment with K562 [1] of over 800 µM. In the experiment with K562 [2], the Activity is listed as 5%.
For the compound `CCCCCCCCn1cc(C(=O)NCc2ccc3ccc(CNC(=O)c4cn(CCCCCCCC)c(=O)[nH]c4=O)cc3c2)c(=O)[nH]c1=O`, the IC50 in the experiment on K562 [1] was found to be 517 µM; in the experiment with RD it was 76.6 µM; with MDA-MB-231, 171 µM; in the experiment with MCF7, 197 µM; in experiment [8] it was 505 µM; in the experiment with K562 [9], 517 µM. Further, the Activity amounted to 52% in the experiment with K562 [7] and 78% with K562 [5].
Take `CCCCCCCCn1cc(C(=O)NCCCCCCCNC(=O)c2cn(CCCCCCCC)c(=O)[nH]c2=O)c(=O)[nH]c1=O`: half-maximal inhibition in the experiment with K562 [1] (IC50) required 220 µM. The Activity in the experiment with K562 [5] was 50%.
The corresponding values for `CCCCCCCCn1cc(C(=O)NCCCCCCCCNC(=O)c2cn(CCCCCCCC)c(=O)[nH]c2=O)c(=O)[nH]c1=O` are 420 µM and 45%.
As to `CO[C@H](C(=O)[C@@H](O)[C@@H](C)O)[C@@H]1Cc2cc3cc(O[C@H]4C[C@@H](O[C@@H]5C[C@@H](O)[C@H](O)[C@@H](C)O5)[C@H](O)[C@@H](C)O4)c(C)c(O)c3c(O)c2C(=O)[C@H]1O[C@H]1C[C@@H](O[C@@H]2C[C@@H](O)[C@@H](O[C@@H]3C[C@](C)(O)[C@H](O)[C@@H](C)O3)[C@@H](C)O2)[C@H](O)[C@@H](C)O1` [PLICAMYCIN], the Activity in the experiment with K562 [10] was determined as 86.8%.
In the experiment on K562 [1], `CCCCCCCCn1cc(C(=O)NCc2ccccc2)c(=O)[nH]c1=O` showed an IC50 of 75 µM. The compound further displayed an Activity in the experiment on K562 [11] of 5%. For the same compound, the outcome in the experiment on K562 [4], in the experiment on K562 [7] and with K562 [5] was inactive.
In the experiment on K562 [1], `CCCCCCCCn1cc(C(=O)O)c(=O)[nH]c1=O` displayed an IC50 of 247 µM. This compound showed an Activity in the experiment on K562 [12] of 30%.
`CCCCNC(=O)c1cn(C)c(=O)[nH]c1=O`: the concentration for half-maximal inhibition (IC50) in the experiment with K562 [1] amounted to 536 µM. This compound registered an Activity with K562 [2] of 5%.

By IC50 is commonly meant the concentration that inhibits the measured activity by half.
